These results are taken from paper PMC3776988 (British Journal of Cancer, 2013).

In data set [1] the test system is patients with metastatic/advanced melanoma. To be noted: cited from earlier work.
For data set [2], the system named is patients with advanced malignant melanoma. Kind of data set: Phase II stage toxicity. In kind it is in vivo, human. The following applies: single-agent plitidepsin 3.2 mg m^−2. In short, it runs like this:
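Previously untreated adults with advanced melanoma (ECOG PS ⩽2) were randomised without stratification to plitidepsin 3.2 mg m−2 as a 1-h i.v. infusion on days 1, 8 and 15 q4wk. Day-1 dosing could be delayed up to 2 weeks, and day-8/15 doses were skipped if retreatment criteria were unmet. Up to two dose reductions were allowed. Patients receiving ⩾1 infusion were evaluable; AEs were graded by NCI-CTCAE v.3.0.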

Another data set concerns patients. The following applies: plitidepsin 1-h weekly schedule; ref Izquierdo et al, 2008; cited from earlier work.

Starred links: 1 amine or outer side, 2 acyl side, 3 side chain; linkers in the order of their positions; H or OH if unused. Positions of bridges follow the written chain, without caps; N, C: chain ends. Non-standard residues stand in square brackets, D forms with d. Residues, ends and D or L forms follow the SMILES beside them. *: point of attachment. X1 = CC[C@H](C)[C@@H](N[*:1])[C@@H](O)CC(=O)O[C@H](C(=O)[C@H](C)C(=O)[*:2])C(C)C; NMeY = CN[C@@H](Cc1ccc(O)cc1)C(=O)O; dNMeL = CN[C@H](CC(C)C)C(=O)O; Pyruvoyl = CC(=O)C(=O)*

For the molecule `CN(C)/N=N/c1[nH]cnc1C(N)=O` [DTIC, Dacarbazine], the “Responses to single-agent DTIC, % of patients” value in data set [1] (generally short lived, ref Falkson et al, 1998, Chapman et al, 1999, Chiarion Sileni et al, 2001, Avril et al, 2004, Bedikian et al, 2006, Schadendorf et al, 2006, Patel et al, 2011) is 6–15%. Also, in data set [1] (reported range), the “Response rates reported for single-agent DTIC” value is 5–15%.
Take `CC[C@H](C)[C@H]1NC(=O)[C@@H](NC(=O)[C@@H](CC(C)C)N(C)C(=O)[C@@H]2CCCN2C(=O)C(C)=O)[C@@H](C)OC(=O)[C@H](Cc2ccc(OC)cc2)N(C)C(=O)[C@@H]2CCCN2C(=O)[C@H](CC(C)C)NC(=O)[C@@H](C)C(=O)[C@H](C(C)C)OC(=O)C[C@@H]1O` [Plitidepsin, plitidepsin] (Pyruvoyl-P[dNMeL]T[X1]LP[NMeY](Me); ester 3-C): in data set [2], the Febrile neutropenia entry is recorded as “no cases”; the “Grade 3 ALT increases, % of patients” value was 10%; the “Omissions because of treatment-related transaminase increases” value is listed as 25%; the “Patients who skipped at least one plitidepsin infusion” value came to 47%. For the same molecule, the “Single-agent RD” value in the data set on patients was 3.2 mg m^−2.
